Screening results deposited in PubChem by several laboratories.
Shown are actives, neighbours in structure and some others; about 4.2% of the full set was active somewhere.
Cl transport mod: modulators of human KCC2 chloride dependent transport | B-score of Tl+ flux slope (higher = more flux/activation; lower = inhibition) at 10 µM | AID 1456 | KCC2 cells, thallium flux FluoZin-2 fluorescence | actives 2.2% (n = 190,000) | Q9H2X9;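 active = thallium flux slope and its plate-corrected score both differing from the plate sample mean at a set confidence after two filtering rounds, in either direction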;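 note: slope of fluorescence scaled to starting intensity during 10 to 20 s after thallium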
hERG rescue: hERG (human) protection from proarrhythmic block; CHO-hERG, FluxOR thallium flux, dofetilide IC70 present; Q12809; activation (rescue from dofetilide block), less the hit threshold, % at 10 µM; actives 0.51% (n = 310,000);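 active = activation above the mean of controls blocked by dofetilide plus 5 SD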;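 note: thallium influx through hERG after potassium depolarization seen as dye fluorescence rise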
KCNQ1 block: inhibitors of human KCNQ1 potassium channel | B-score at 10 µM | CHO-K1 KCNQ1, FluxOR thallium flux fluorescence; stronger effect = higher value | actives 1.3% (n = 310,000) | P51787;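 active = compounds whose thallium flux B-score, printed positive for inhibition, exceeds three library SD while starting fluorescence stays within three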;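 note: channel opened by potassium depolarization with thallium stimulus after 20 min compound exposure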
KCNQ1 act: potentiates or activates the human KCNQ1 potassium channel | actives 0.35% (n = 310,000) | P51787 | B-score at 10 µM | CHO-K1 KCNQ1, thallium flux FluxOR fluorescence; stronger effect = higher value;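 active = fluorescence ratio B-score, a plate-corrected score, at least three library SD, with initial intensity B-score within 5 SD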
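System: CHO-K1 cells stably expressing KCNQ1 / Medium: assay buffer for compound exposure, DMSO matched across wells / Reagent: thallium- and potassium-containing depolarizing buffer / Compound: one concentration, matched DMSO / Incubation: 20 min compound pretreatment at room temperature / Measured by: kinetic FluxOR fluorescence, 10 s baseline plus 110 s post-stimulus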
SUMO Mot1 rescue: blocks SUMOylation pathway, rescuing yeast Mot1-301 growth; S. cerevisiae Mot1-301 growth rescue, ATP luminescence, 38.5C; percent above DMSO median, 100 means doubled; growth rescue, % at 18.8 µM; actives 1% (n = 320,000); AID 2716;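 active = every valid replicate shows activation above 250% relative to neutral control wells; inactive = the rest, any valid replicate at or below 250%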;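 note: OY570 slx delta 5 strain wells were the positive control but not used for scaling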
AI-2 QS modul: Vibrio harveyi AI-2 quorum sensing modulation; Vibrio harveyi JMH597 AI-2 luminescence/OD600 ratio, 9 h; stronger effect = lower value; strain lacks LuxN and CqsS sensors; 0 = neutral-control median; activity change, % at 7.5 µM; actives 0.4% (n = 300,000); in the data active = activity change below about -75%, passing the limit was not always enough; inconclusive = no clear call, values can overlap the other calls;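 note: luminescence divided by OD600 gain over 9 h not by final OD600 alone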
KCC2 sec1: confirmation of human KCC2 transport modulators; shares compounds with Cl transport mod; normalised thallium flux (F/F0 slope) at 10 µM; HEK293-KCC2, thallium flux, FluoZin2 fluorescence; stronger effect = higher value; AID 1713; actives 15% (n = 3,700);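 active = thallium flux slope above the same plate's solvent-only control mean plus 3 SD; inconclusive = the two replicate wells disagree; inactive = no significant difference from solvent-only control wells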
KCC2 bumet counter: thallium flux persisting under bumetanide in KCC2 cells, counter-screen secondary assay; actives 49% (n = 3,700); normalized thallium flux at 10 µM; HEK293-KCC2 + bumetanide/ouabain, thallium flux FluoZin2; stronger effect = higher value; shares compounds with Cl transport mod; AID 1714;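 active = thallium entry rate above the same plate's blocked-transporter control wells by more than 3 SD; inconclusive = the two repeat wells disagree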;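 note: raw slope of fluorescence over initial fluorescence between 10 and 20 s after thallium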
KCC2 sec2: KCC2 (human) modulation, second secondary assay; shares compounds with Cl transport mod; HEK293-KCC2, thallium flux FluoZin2 fluorescence; actives lie on both sides; F/F0 rise rate, 10–20 s post-thallium; normalized thallium flux at 10 µM; actives 23% (n = 3,700);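 active = thallium flux slope more than 3 SD above or below the plate's solvent-only control mean, mostly below; inconclusive = the two repeat wells disagreed; inactive = no significant shift from solvent-only controls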;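 note: raw slope with 0.1% DMSO as baseline and bumetanide as block control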
HEK counter1: counter-screen for KCC2 modulators: effect in parental HEK293 cells | actives 46% (n = 3,700) | thallium flux FluoZin2, ouabain; baseline-ratio fluorescence slope, 10–20 s after thallium | thallium flux rate (normalised fluorescence) at 10 µM | shares compounds with Cl transport mod;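 active = thallium flux rate significantly above the same plate's solvent-only control wells, beyond their mean plus 3 SD; inconclusive = the two replicate wells gave conflicting results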
KCC2 retest ouab: KCC2 (human) modulation, ouabain retest | shares compounds with Cl transport mod | HEK293-KCC2, thallium flux FluoZin2 fluorescence; bidirectional: low = inhibitor, high = activator | raw Tl+ flux slope (below DMSO = inhibition, above = activation) at 10 µM | actives 48% (n = 3,700) | AID 1717;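 active = thallium flux slope beyond 3 SD from same-plate DMSO control mean in most replicates, usually higher, sometimes lower; inconclusive = repeat tests gave conflicting results; inactive = no significant difference from controls in most replicates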;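 note: slope of initial-normalized fluorescence between seconds 10 and 20 after thallium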
HEK counter2: parental HEK flux effect, counter-screen 2; shares compounds with Cl transport mod; actives 33% (n = 3,700); thallium flux slope at 10 µM; HEK293 parental, thallium flux FluoZin-2 fluorescence slope;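 active = thallium flux slope above the same plate's solvent-control mean plus 3 SD in both duplicate wells; inconclusive = duplicate wells that disagreed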;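 note: run without ouabain in cells lacking the KCC2 cotransporter; slope of fluorescence scaled to its starting value between 10 and 20 s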
* hit, by the source's call; i = inactive; ? = inconclusive; / = not tested or not shown.

SMILES	Cl transport mod	hERG rescue	KCNQ1 block	KCNQ1 act	SUMO Mot1 rescue	AI-2 QS modul	KCC2 sec1	KCC2 bumet counter	KCC2 sec2	HEK counter1	KCC2 retest ouab	HEK counter2
O=C(O)c1cccc(NC(=O)c2cccc(S(=O)(=O)N3CCc4ccccc4C3)c2)c1	-0.56	-17	i	i	-11	19	/	/	/	/	/	/
CC1=NN(C(N)=S)C(=O)C1N=Nc1ccc(Cl)cc1 (configuration not stated)	/	-7	i	i	-7	11	/	/	/	/	/	/
O=C(O)CCc1cc(I)c(Oc2ccc(O)c(I)c2)c(I)c1	-4.1*	29*	i	49*	/	-33	0.007	?	0.025*	0.0069	?	0.01
CCOc1ccc2nc(N3C(=O)/C(=C/c4ccc(Cl)cc4)NC3=S)sc2c1	19*	-2	i	26*	/	10	0.0072	0.045*	0.049*	0.063*	0.048*	0.047*
O=C1NC(=O)/C(=C\c2ccccc2OCc2ccccc2)S1	-3.8	-8	i	i	24	27	/	/	/	/	/	/
Cc1ccc(OC/C(O)=C(\C#N)c2nc3ccccc3s2)cc1	-4.3*	-9	i	i	-3	17	0.015	0.0068*	0.022*	?	0.012*	0.011
CCC(=O)NNC(=S)NC(=O)c1ccc(C)cc1	7.6*	-5	i	i	59	-21	?	0.02*	0.03	0.013*	0.024	?
COc1ccccc1N1CCN(C(=S)NC(=O)/C=C/c2ccc(F)cc2)CC1	27*	-3	i	i	18	38	0.0055	0.039*	0.034	0.015*	0.031*	0.018*
CCCCn1c(=O)[nH]c(=O)c2c(C(=O)OCC)cc(-c3ccc(OC(F)F)cc3)nc21	-0.066	-12	i	i	-10	15	/	/	/	/	/	/
O=C(O)c1cncc(C#Cc2ccccc2)c1	/	-6	i	i	-7	65	/	/	/	/	/	/
O=C(CCS(=O)(=O)Cc1ccccc1)Nc1nc2c(s1)CCCC2	/	-6	i	i	-34	20	0.0056	0.0046	0.022*	0.0075	?	0.01
Cn1nnnc1SCCNCc1ccncc1	/	-3	i	i	-3	-4	0.0093	0.0072	0.03	?	0.021	0.0095
O=C(NCc1ccccc1)c1nc2c(nnn2Cc2cccc(Cl)c2)c(=O)[nH]1	-5.1*	-1	i	i	0	33	0.006	0.0055	0.024*	0.0063*	0.013*	?
O=C(NC(=S)Nc1ccc2oc(=O)ccc2c1)c1cccc(Cl)c1	/	0	i	i	17	16	/	/	/	/	/	/
